Assay results reported in ChEMBL document CHEMBL1159046, “New thalidomide analogues derived through Sonogashira or Suzuki reactions and their TNF expression inhibition profiles” (Bioorg Med Chem, 2010).
The source made the active and inactive calls. No cut-off for these calls is given here.

Experiments:
Jurkat [1] = test: Inhibition of NF-kappaB-mediated TNF expression in human Jurkat T cells coexpressing GFP reporter gene at 100 uM by flow cytometry; type: cell-based
Procedure, shortened: (§1)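 Jurkat cells stably carrying GFP under an NF-κB-responsive human TNF promoter (FRT-Jurkat TNF) were treated with racemic compound (0.1% DMSO final) for 24 h. GFP was read by flow cytometry at 515 nm ([…]), gated on viable FSC/SSC cells. Inhibition is the percentage decrease in GFP versus 0.1% solvent control. Assays were run in triplicate.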

Jurkat [2] = test: Inhibition of NF-kappaB-mediated TNF expression in human Jurkat T cells coexpressing GFP reporter gene at 10 uM by flow cytometry; type: cell-based; procedure, shortened: as §1
Jurkat [3] = test: Cytotoxicity against human Jurkat T cells assessed as viable cells at 10 uM after 24 hrs by flow cytometry; type: functional; details: read-out: Activity
Procedure, shortened: (§2)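 FRT-Jurkat TNF reporter cells were exposed to compound (racemic, 0.1% DMSO final) for 24 h and analysed by flow cytometry on FSC/SSC. Viable cells were counted as those inside the gate around the main population of solvent-only cells. Viability was confirmed by propidium iodide fluorescence at 570 nm (FL2). Assays were run in triplicate.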

Jurkat [4] = test: Cytotoxicity against human Jurkat T cells assessed as cell death at 100 uM after 24 hrs by flow cytometry; type: functional
Procedure, shortened: (§3)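 Jurkat T cells treated 24 h with compound (final DMSO 0.1%); cell death taken as % of cells with reduced size and granularity on flow cytometric forward- vs side-scatter plot, outside gate set on major solvent-only population; viability confirmed by propidium iodide staining (570 nm, FL2). Triplicate, racemic compounds.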

Jurkat [5] = test: Cytotoxicity against human Jurkat T cells assessed as cell death at 10 uM after 24 hrs by flow cytometry; type: functional; procedure, shortened: as §3
Jurkat [6] = test: Induction of apoptosis in human Jurkat T cells at 100 uM after 24 hrs by flow cytometry; type: functional
Procedure, shortened: (§4)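 Jurkat T cells were treated with compound for 24 h, with DMSO-only and untreated controls, then stained with a FITC-labelled substrate for cleaved caspase-3 (NucView-488). The apoptotic fraction was the percentage of cells with increased green fluorescence by flow cytometry. Cell death, taken as reduced size and granularity on FSC/SSC, was measured in parallel. Assays were run in triplicate.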

Jurkat [7] = test: Induction of apoptosis in human Jurkat T cells at 10 uM after 24 hrs by flow cytometry; type: functional
Procedure, shortened: (§5)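 Apoptosis in Jurkat T cells after 24 h compound exposure: cells stained with FITC-labelled substrate for cleaved caspase-3 (NucView-488), % cells with increased green fluorescence counted by flow cytometry with positivity gate; solvent (0.1% DMSO) and untreated controls. Triplicate, racemic compounds; three independent experiments.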

Jurkat [8] = test: Cytotoxicity against human Jurkat T cells assessed as viable cells at 1 uM after 24 hrs by flow cytometry; type: functional; details: read-out: Activity; procedure, shortened: as §2
Jurkat [9] = test: Inhibition of NF-kappaB-mediated TNF expression in human Jurkat T cells coexpressing GFP reporter gene at 0.1 uM by flow cytometry; type: cell-based; procedure, shortened: as §1
Jurkat [10] = test: Cytotoxicity against human Jurkat T cells assessed as cell death at 0.1 uM after 24 hrs by flow cytometry; type: functional; procedure, shortened: as §3
PBMC [11] = test: Inhibition of PMA-induced TNF production in human PBMC at 1 uM by RT-PCR; type: functional, cell-based
Procedure, shortened: (§6)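 PBMCs from healthy volunteers were freshly isolated, activated, and cultured with compound or DMSO for 2 h. Endogenous TNF mRNA was quantified by reverse transcription and real-time PCR (50 cycles: 95 °C 10 s, 55 °C 15 s, 72 °C 20 s) and normalised to β-actin.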

Jurkat [12] = test: Cytotoxicity against human Jurkat T cells assessed as viable cells at 0.1 uM after 24 hrs by flow cytometry; type: functional; details: read-out: Activity; procedure, shortened: as §2
Jurkat [13] = test: Inhibition of NF-kappaB-mediated TNF expression in human Jurkat T cells coexpressing GFP reporter gene at 1 uM by flow cytometry; type: cell-based; procedure, shortened: as §1
PBMC [14] = test: Cytotoxicity against human PBMC assessed as cell death at 1 to 10 uM; type: cell-based
PBMC [15] = test: Inhibition of PMA-induced TNF production in human PBMC at 10 uM by RT-PCR; type: functional, cell-based; procedure, shortened: as §6
Jurkat [16] = test: Induction of apoptosis in human Jurkat T cells at 1 uM after 24 hrs by flow cytometry; type: functional; procedure, shortened: as §5
Jurkat [17] = test: Induction of apoptosis in human Jurkat T cells at 0.1 uM after 24 hrs by flow cytometry; type: functional; procedure, shortened: as §4

Work on `O=C1CCC(N2C(=O)c3cccc(-c4ccc(O)cc4)c3C2=O)C(=O)N1` (racemic) yielded an inhibition (Jurkat [1]) of 19%.
Molecule `CC(=O)c1ccc(-c2cccc3c2C(=O)N(C2CCC(=O)NC2=O)C3=O)cc1` (racemic) has an inhibition (Jurkat [1]) of 17%.
Work on `CC(C)(C)C#Cc1cccc2c1C(=O)N(C1CCC(=O)NC1=O)C2=O` (racemic) yielded an inhibition (Jurkat [1]) of 24%.
Work on `N#CCCCC#Cc1ccc2c(c1)C(=O)N(C1CCC(=O)NC1=O)C2=O` (racemic) yielded an inhibition (Jurkat [1]) of 12%.
For `O=C1CCC(N2C(=O)c3cccc(C#CCO)c3C2=O)C(=O)N1` (racemic), the inhibition (Jurkat [1]) was 7%.
In the case of `CC(C)Oc1ccc(-c2ccc3c(c2)C(=O)N(C2CCC(=O)NC2=O)C3=O)cc1` (racemic), the inhibition (Jurkat [1]) is reported as 59%, the inhibition (Jurkat [2]) is reported as 10% and the viability at 10 µM (Jurkat [3]) is reported as 90%. For the same molecule, the Activity (Jurkat [4]) was 51%, the Activity (Jurkat [5]) was 14% and the Activity (Jurkat [6]) was 34%. The Activity (Jurkat [7]) was 12%.
`O=C1CCC(N2C(=O)c3ccc(-c4ccc(O)cc4)cc3C2=O)C(=O)N1` (racemic) showed an inhibition (Jurkat [1]) of 11%.
`O=C1CCC(N2C(=O)c3ccc(C#Cc4ccccc4)cc3C2=O)C(=O)N1` (racemic) showed an inhibition (Jurkat [1]) of 6%.
Work on `O=CC#Cc1ccc2c(c1)C(=O)N(C1CCC(=O)NC1=O)C2=O` (racemic) yielded an inhibition (Jurkat [1]) of 85%, a viability at 1 µM (Jurkat [8]) of 95% and an inhibition (Jurkat [9]) of 4%. For the same molecule, the Activity (Jurkat [10]) was 4%, the Activity (PBMC [11]) was “Active” and the inhibition (Jurkat [2]) was 86%. For the same molecule, the viability at 10 µM (Jurkat [3]) was 25%, the viability at 0.1 µM (Jurkat [12]) was 96% and the inhibition (Jurkat [13]) was 5%. For the same molecule, the Activity (PBMC [14]) was “Active”, the Activity (Jurkat [5]) was 86% and the Activity (PBMC [15]) was “Active”. For the same molecule, the Activity (Jurkat [16]) was 7%, the Activity (Jurkat [17]) was 7% and the Activity (Jurkat [7]) was 84%.
`NC(=O)c1ccc(-c2cccc3c2C(=O)N(C2CCC(=O)NC2=O)C3=O)cc1` (racemic) was tested, and the inhibition (Jurkat [1]) was 14%.
With `CC(C)(O)C#Cc1cccc2c1C(=O)N(C1CCC(=O)NC1=O)C2=O` (racemic) the inhibition (Jurkat [1]) was 6%.
`O=C1CCC(N2C(=O)c3cccc(-c4ccccc4)c3C2=O)C(=O)N1` (racemic) was tested, and the inhibition (Jurkat [1]) was 14%.
With `O=C1CCC(N2C(=O)c3ccc(C#CCO)cc3C2=O)C(=O)N1` (racemic) the inhibition (Jurkat [1]) was 10%.
`O=C1CCC(N2C(=O)c3cccc(C#Cc4ccccc4)c3C2=O)C(=O)N1` (racemic) gave an inhibition (Jurkat [1]) of 13%.
`CC(=O)c1ccc(-c2ccc3c(c2)C(=O)N(C2CCC(=O)NC2=O)C3=O)cc1` (racemic) was tested, and the inhibition (Jurkat [1]) was 26%.
Work on `CC(C)(O)C#Cc1ccc2c(c1)C(=O)N(C1CCC(=O)NC1=O)C2=O` (racemic) yielded an inhibition (Jurkat [1]) of 20%.
In the case of `CC(C)Cc1ccc(-c2ccc3c(c2)C(=O)N(C2CCC(=O)NC2=O)C3=O)cc1` (racemic), the inhibition (Jurkat [1]) is reported as 90%, the inhibition (Jurkat [2]) is reported as 5% and the viability at 10 µM (Jurkat [3]) is reported as 89%. For the same molecule, the Activity (Jurkat [4]) was 21%, the Activity (Jurkat [5]) was 6% and the Activity (Jurkat [6]) was 22%. It also gave an Activity (Jurkat [7]) of 7%.
`Cc1ccc(-c2ccc3c(c2)C(=O)N(C2CCC(=O)NC2=O)C3=O)cc1` (racemic) gave an inhibition (Jurkat [1]) of 14%.
For `O=C1CCC(N2C(=O)c3ccc(-c4ccccc4)cc3C2=O)C(=O)N1` (racemic), the inhibition (Jurkat [1]) was 12%.
Molecule `CC(C)Cc1ccc(-c2cccc3c2C(=O)N(C2CCC(=O)NC2=O)C3=O)cc1` (racemic) has an inhibition (Jurkat [1]) of 86%, an inhibition (Jurkat [2]) of 7% and a viability at 10 µM (Jurkat [3]) of 90%. The Activity (Jurkat [4]) was 94%, the Activity (Jurkat [6]) was 96% and the Activity (Jurkat [7]) was 7%.
`N#CCCCC#Cc1cccc2c1C(=O)N(C1CCC(=O)NC1=O)C2=O` (racemic) gave an inhibition (Jurkat [1]) of 9%.
`CC(C)(C)C#Cc1ccc2c(c1)C(=O)N(C1CCC(=O)NC1=O)C2=O` (racemic) was tested, and the inhibition (Jurkat [1]) was 19%.
In the case of `CNCC#Cc1ccc2c(c1)C(=O)N(C1CCC(=O)NC1=O)C2=O` (racemic), the inhibition (Jurkat [1]) is reported as 10%.
`Cc1ccc(-c2cccc3c2C(=O)N(C2CCC(=O)NC2=O)C3=O)cc1` (racemic) was tested, and the inhibition (Jurkat [1]) was 10%.
`CC(C)Oc1ccc(-c2cccc3c2C(=O)N(C2CCC(=O)NC2=O)C3=O)cc1` (racemic) gave an inhibition (Jurkat [1]) of 47%, an inhibition (Jurkat [2]) of 8% and a viability at 10 µM (Jurkat [3]) of 90%. For the same molecule, the Activity (Jurkat [4]) was 33%, the Activity (Jurkat [6]) was 30% and the Activity (Jurkat [7]) was 8%.
`NC(=O)c1ccc(-c2ccc3c(c2)C(=O)N(C2CCC(=O)NC2=O)C3=O)cc1` (racemic) showed an inhibition (Jurkat [1]) of 10%.
Molecule `O=C1CCC(N2C(=O)c3ccccc3C2=O)C(=O)N1` (racemic) [THALIDOMIDE] has an inhibition (Jurkat [1]) of 6%, an inhibition (Jurkat [2]) of 4% and an Activity (Jurkat [5]) of 6%. The Activity (Jurkat [6]) was 9% and the Activity (Jurkat [7]) was 7%.
